Measurements: ChEMBL document CHEMBL5678814, “Novel Mps1 Kinase Inhibitors with Potent Antitumor Activity” (Mol Cancer Ther, 2016)

What was measured:
[1] = Antiproliferative activity against human HeLa-MaTu cells assessed as cell growth inhibition incubated for 96 hrs by crystal violet staining
L-363 = experiment: Antiproliferative activity against human L-363 cells assessed as cell growth inhibition incubated for 96 hrs by crystal violet staining; settings: L-363, 96 h
CAL-33 = experiment: Antiproliferative activity against human CAL-33 cells assessed as cell growth inhibition incubated for 96 hrs by crystal violet staining; settings: CAL-33, 96 h
Malme-3M = experiment: Antiproliferative activity against human Malme-3M cells assessed as cell growth inhibition incubated for 96 hrs by crystal violet staining
[2] = biological target: Mitogen-activated protein kinase kinase kinase kinase 1 (Homo sapiens, UniProt Q92918); experiment: Binding affinity to HPK1 (unknown origin) assessed as dissociation constant
Sequence of Mitogen-activated protein kinase kinase kinase kinase 1 (Q92918 whole entry): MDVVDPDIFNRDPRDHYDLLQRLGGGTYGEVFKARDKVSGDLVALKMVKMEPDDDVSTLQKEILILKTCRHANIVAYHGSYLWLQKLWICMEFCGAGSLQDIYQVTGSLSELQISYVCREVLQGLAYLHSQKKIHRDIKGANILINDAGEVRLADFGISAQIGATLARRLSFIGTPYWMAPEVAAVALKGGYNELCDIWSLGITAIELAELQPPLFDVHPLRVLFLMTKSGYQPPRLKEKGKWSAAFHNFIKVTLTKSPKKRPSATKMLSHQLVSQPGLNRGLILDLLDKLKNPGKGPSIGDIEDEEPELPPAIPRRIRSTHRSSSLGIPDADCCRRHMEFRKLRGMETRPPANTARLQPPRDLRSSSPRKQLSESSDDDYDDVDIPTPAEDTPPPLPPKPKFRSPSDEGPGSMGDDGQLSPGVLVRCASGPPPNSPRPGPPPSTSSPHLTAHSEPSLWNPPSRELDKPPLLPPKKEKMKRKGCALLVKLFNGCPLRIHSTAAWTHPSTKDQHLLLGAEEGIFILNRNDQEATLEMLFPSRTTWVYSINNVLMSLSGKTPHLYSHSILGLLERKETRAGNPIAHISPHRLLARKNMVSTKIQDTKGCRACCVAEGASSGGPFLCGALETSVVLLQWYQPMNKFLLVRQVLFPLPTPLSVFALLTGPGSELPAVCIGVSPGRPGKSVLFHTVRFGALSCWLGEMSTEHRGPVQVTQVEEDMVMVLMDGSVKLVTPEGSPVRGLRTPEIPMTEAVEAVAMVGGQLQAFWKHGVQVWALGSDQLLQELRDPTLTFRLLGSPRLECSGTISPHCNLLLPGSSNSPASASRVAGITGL

[3] = In vivo inhibition of Mps1 in NMRI mouse assessed as MTD at => 1 mg/kg,po administered twice daily for 2 days and measured after 3 days relative to control; type: functional; settings: time 2 day
NCI-H1155 = experiment: Antiproliferative activity against human NCI-H1155 cells assessed as cell growth inhibition incubated for 96 hrs by crystal violet staining; settings: NCI-H1155, 96 h
[4] = Clearance in male CD1 mouse blood at 0.5 mg/kg, iv measured after 24 hrs by LC/-MS/MS analysis; type: ADME, organism-based
How it was run: (§1)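 Male CD1 mice received a single iv bolus of 0.5 mg/kg in 1% DMSO/99% plasma. Plasma was sampled at 2, 5, 15, 30 and 45 min and at 1, 2, 4, 6, 8 and 24 h, precipitated with ice-cold acetonitrile (1:5), and supernatants were run by LC/MS-MS. Parameters were estimated from plasma concentration data, with AUC by the log-linear trapezoidal rule.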

[5] = Antiproliferative activity against human HeLa-MaTu-ADR cells assessed as cell growth inhibition incubated for 96 hrs by crystal violet staining
SJRH30 = experiment: Antiproliferative activity against human Rh30 cells assessed as cell growth inhibition incubated for 96 hrs by MTS assay; type: functional, cell-based; settings: SJRH30, 96 h
OV-90 = experiment: Antiproliferative activity against human OV-90 cells assessed as cell growth inhibition incubated for 96 hrs by crystal violet staining; settings: OV-90, 96 h
HCC70 = experiment: Antiproliferative activity against human HCC70 cells assessed as cell growth inhibition incubated for 96 hrs by MTS assay; type: functional, cell-based; settings: HCC70, 96 h
NCI-H1650 = experiment: Antiproliferative activity against human NCI-H1650 cells assessed as cell growth inhibition incubated for 96 hrs by crystal violet staining; settings: NCI-H1650, 96 h
[6] = Synergistic antitumor activity against human LU387 cells xenografted female athymic NMRI mouse model assessed as MTD at 1 mg/kg,po administered twice daily intermittent for 2 days on/5 days off in the presence of paclitaxel relative to control; type: functional; settings: time 7 day
HCT-15 = experiment: Antiproliferative activity against human HCT-15 cells assessed as cell growth inhibition incubated for 96 hrs by crystal violet staining; settings: HCT-15, 96 h
NCI-H2009 = experiment: Antiproliferative activity against human NCI-H2009 cells assessed as cell growth inhibition incubated for 96 hrs by crystal violet staining; settings: NCI-H2009, 96 h
[7] = Synergistic antitumor activity against human MAXF 1384 cells xenografted female athymic NMRI mouse model assessed as MTD at 2 mg/kg,po administered twice daily intermittent for 2 days on/5 days off measured after 48 hrs treatment in the presence of paclitaxel relative to control; type: functional; settings: time 9 day
COLO-829 = experiment: Antiproliferative activity against human COLO-829 cells assessed as cell growth inhibition incubated for 96 hrs by crystal violet staining; settings: COLO-829, 96 h
A-375 = experiment: Antiproliferative activity against human A-375 cells assessed as cell growth inhibition incubated for 96 hrs by crystal violet staining; settings: A-375, 96 h
SK-OV-3 = experiment: Antiproliferative activity against human SK-OV-3 cells assessed as cell growth inhibition incubated for 96 hrs by crystal violet staining; settings: SK-OV-3, 96 h
RPMI-2650 = experiment: Antiproliferative activity against human RPMI-2650 cells assessed as cell growth inhibition incubated for 96 hrs by crystal violet staining; settings: RPMI-2650, 96 h
NCI-H2030 = experiment: Antiproliferative activity against human NCI-H2030 cells assessed as cell growth inhibition incubated for 96 hrs by crystal violet staining; settings: NCI-H2030, 96 h
[8] = Antiproliferative activity against human A2780cis cells assessed as cell growth inhibition incubated for 96 hrs by crystal violet staining
SK-BR-3 = experiment: Antiproliferative activity against human SK-BR-3 cells assessed as cell growth inhibition incubated for 96 hrs by crystal violet staining; settings: SK-BR-3, 96 h
[9] = Half life in male CD1 mouse plasma at 0.5 mg/kg, iv measured after 24 hrs by LC/-MS/MS analysis; type: ADME, organism-based
How it was run: as §1

COLO 320DM = experiment: Antiproliferative activity against human COLO 320DM cells assessed as cell growth inhibition incubated for 96 hrs by crystal violet staining
NCI-H2452 = experiment: Antiproliferative activity against human NCI-H2452 cells assessed as cell growth inhibition incubated for 96 hrs by crystal violet staining; settings: NCI-H2452, 96 h
[10] = Antiproliferative activity against human JMSU-1 cells assessed as cell growth inhibition incubated for 96 hrs by MTS assay; type: functional, cell-based; settings: JMSU-1, 96 h
RT-112 = experiment: Antiproliferative activity against human RT-112 cells assessed as cell growth inhibition incubated for 96 hrs by MTS assay; type: functional, cell-based; settings: RT-112, 96 h
U2OS = experiment: Antiproliferative activity against human U2OS cells assessed as cell growth inhibition incubated for 96 hrs by MTS assay; type: functional, cell-based
HT1197 = experiment: Antiproliferative activity against human HT1197 cells assessed as cell growth inhibition incubated for 96 hrs by MTS assay; type: functional, cell-based; settings: HT1197, 96 h
[11] = biological target: Serine/threonine-protein kinase mTOR (Homo sapiens, UniProt P42345); experiment: Binding affinity to MTOR (unknown origin) assessed as dissociation constant
DU-145 = experiment: Antiproliferative activity against human DU-145 cells assessed as cell growth inhibition incubated for 96 hrs by MTS assay; type: functional, cell-based; settings: DU-145, 96 h
SK-N-AS = experiment: Antiproliferative activity against human SK-N-AS cells assessed as cell growth inhibition incubated for 96 hrs by crystal violet staining

COc1cc(S(C)(=O)=O)ccc1Nc1nc2ccc(-c3ccc(NC(=O)[C@H](C)c4ccc(F)cc4)cc3)cn2n1 [BAY-1161909]
IC50 [1]: 200 nM | IC50 (L-363): 32 nM | IC50 (CAL-33): 110 nM | IC50 (Malme-3M): 200 nM | Kd [2]: 40000 nM | MED [3]: >=40% | IC50 (NCI-H1155): 1400 nM | clearance [4]: 11.5 mL/min/kg | IC50 [5]: 180 nM | IC50 (SJRH30): 450 nM | IC50 (OV-90): 150 nM | IC50 (HCC70): 87 nM | IC50 (NCI-H1650): 130 nM | MED [6]: 40% | IC50 (HCT-15): 110 nM | IC50 (NCI-H2009): 560 nM | MED [7]: 80% | IC50 (COLO-829): 300 nM | IC50 (A-375): 100 nM | IC50 (SK-OV-3): 3700 nM | IC50 (RPMI-2650): 51 nM | IC50 (NCI-H2030): 700 nM | IC50 [8]: 60 nM | IC50 (SK-BR-3): > 3000 nM | half-life [9]: 4.9 h | IC50 (COLO 320DM): 110 nM | IC50 (NCI-H2452): 120 nM | IC50 [10]: 89 nM | IC50 (RT-112): 83 nM | IC50 (U2OS): 550 nM | IC50 (HT1197): > 3000 nM | Kd [11]: 40000 nM | IC50 (DU-145): 160 nM | IC50 (SK-N-AS): 97 nM
